Laboratory results as given in ChEMBL document CHEMBL1629439, “High-throughput identification of antibacterials against methicillin-resistant Staphylococcus aureus (MRSA) and the transglycosylase” (Bioorg Med Chem, 2010).
Converted amounts (≈) assume the structure as drawn.

Assays:
Staphylococcus aureus [1] = experiment: Antimicrobial activity against methicillin-resistant Staphylococcus aureus isolate NTUH4722 after 18 to 24 hrs by alamar blue assay; format: functional
Method in brief: (§1)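 Broth microdilution per NCCLS standard, Mueller-Hinton broth, 8-point twofold dilutions; exponentially growing cells at 5 10^5 cells/ml with compound, 18–24 h at 37 C; 20% Alamar blue added, fluorescence read; MIC90 taken as lowest concentration preventing at least 90% growth.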

Staphylococcus aureus [2] = experiment: Antimicrobial activity against Staphylococcus aureus ATCC 29213 after 18 to 24 hrs by alamar blue assay
Staphylococcus aureus [3] = experiment: Antimicrobial activity against oxacillin- and methicillin-resistant Staphylococcus aureus isolate Sa-OXA-R2 after 18 to 24 hrs by alamar blue assay; format: functional; method in brief: as §1
Pseudomonas aeruginosa = experiment: Antimicrobial activity against Pseudomonas aeruginosa ATCC 25619 after 18 to 24 hrs by alamar blue assay; format: functional; conditions: Pseudomonas aeruginosa, ATCC 25619; read-out: MIC
Method in brief: (§2)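 Broth microdilution per NCCLS in Mueller-Hinton broth, 8-point twofold dilutions, 384-well format. Exponential-phase cells at 5 × 10^5 cells/ml incubated with compound 18–24 h at 37 °C, then 20% Alamar blue added and fluorescence read. MIC90 taken as the lowest concentration preventing at least 90% bacterial growth.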

Escherichia coli = experiment: Antimicrobial activity against Escherichia coli ATCC […] after 18 to 24 hrs by alamar blue assay; format: functional; conditions: Escherichia coli; read-out: MIC; method in brief: as §2
[4] = test system: Stenotrophomonas maltophilia; experiment: Antimicrobial activity against Stenotrophomonas maltophilia ATCC 13637 after 18 to 24 hrs by alamar blue assay; format: functional; conditions: Stenotrophomonas maltophilia, ATCC 13637; read-out: MIC; method in brief: as §2
Bacillus subtilis = experiment: Antimicrobial activity against Bacillus subtilis ATCC 23857 after 18 to 24 hrs by alamar blue assay; format: functional; method in brief: as §2
Staphylococcus aureus [5] = experiment: Antimicrobial activity against methicillin-resistant Staphylococcus aureus ATCC 33592 after 18 to 24 hrs by alamar blue assay; format: functional; conditions: Staphylococcus aureus, ATCC 33592; read-out: MIC; method in brief: as §1
Serratia marcescens = experiment: Antimicrobial activity against Serratia marcescens ATCC 14756 after 18 to 24 hrs by alamar blue assay; format: functional; conditions: Serratia marcescens, ATCC 14756; read-out: MIC; method in brief: as §2
[6] = test system: Mycolicibacterium smegmatis; experiment: Antimicrobial activity against Mycobacterium smegmatis BCRC 11565 after 18 to 24 hrs by alamar blue assay; format: functional; conditions: Mycolicibacterium smegmatis, BCRC 11565; read-out: MIC; method in brief: as §2
Acinetobacter baumannii = experiment: Antimicrobial activity against Acinetobacter baumannii ATCC 49139 after 18 to 24 hrs by alamar blue assay; format: functional; conditions: Acinetobacter baumannii, ATCC 49139; read-out: MIC; method in brief: as §2

Structure (SMILES)	MIC (Staphylococcus aureus [1])	MIC (Staphylococcus aureus [2])	MIC (Staphylococcus aureus [3])	MIC (Pseudomonas aeruginosa)	MIC (Escherichia coli)	MIC [4]	MIC (Bacillus subtilis)	MIC (Staphylococcus aureus [5])	MIC (Serratia marcescens)	MIC [6]	MIC (Acinetobacter baumannii)
O=C(Nc1nnc(-c2ccc(F)cc2)o1)c1cccc(Cl)c1	1 µg/mL (≈ 3.15 µM)	1 µg/mL (≈ 3.15 µM)	4 µg/mL (≈ 12.6 µM)	> 256 µg/mL	> 256 µg/mL	> 256 µg/mL	0.5 µg/mL (≈ 1.57 µM)	0.5 µg/mL (≈ 1.57 µM)	> 256 µg/mL	0.5 µg/mL (≈ 1.57 µM)	> 256 µg/mL
CCCc1ccc(C)c(Oc2ccc(Cl)cc2NC(=O)c2cc(Cl)cc(Br)c2O)c1	0.06 µg/mL (≈ 0.118 µM)	0.25 µg/mL (≈ 0.491 µM)	0.06 µg/mL (≈ 0.118 µM)	16 µg/mL (≈ 31.4 µM)	8 µg/mL (≈ 15.7 µM)	16 µg/mL (≈ 31.4 µM)	< 0.03 µg/mL	0.125 µg/mL (≈ 0.245 µM)	16 µg/mL (≈ 31.4 µM)	0.5 µg/mL (≈ 0.982 µM)	16 µg/mL (≈ 31.4 µM)
CCCc1cc(O)nc(N2NC(C)=CC2NC(=O)c2ccccc2)n1 (configuration not stated)	8 µg/mL (≈ 23.6 µM)	2 µg/mL (≈ 5.89 µM)	8 µg/mL (≈ 23.6 µM)	> 256 µg/mL	> 256 µg/mL	> 256 µg/mL	0.25 µg/mL (≈ 0.737 µM)	8 µg/mL (≈ 23.6 µM)	> 256 µg/mL	0.25 µg/mL (≈ 0.737 µM)	> 256 µg/mL
Cc1c(CC(=O)N[C@@H](C(=O)O)C(C)C)c(=O)oc2c(C)c3occ(-c4ccc(Cl)cc4)c3cc12	2.5 µg/mL (≈ 5.19 µM)	1.25 µg/mL (≈ 2.59 µM)	2.5 µg/mL (≈ 5.19 µM)	> 256 µg/mL	> 256 µg/mL	> 256 µg/mL	> 64 µg/mL	1.25 µg/mL (≈ 2.59 µM)	> 256 µg/mL	1 µg/mL (≈ 2.07 µM)	> 256 µg/mL
O=C(Nc1nnc(-c2ccc(Cl)cc2)o1)c1cccc(Cl)c1	0.125 µg/mL (≈ 0.374 µM)	0.5 µg/mL (≈ 1.5 µM)	0.125 µg/mL (≈ 0.374 µM)	> 256 µg/mL	> 256 µg/mL	> 256 µg/mL	0.5 µg/mL (≈ 1.5 µM)	0.25 µg/mL (≈ 0.748 µM)	> 256 µg/mL	0.5 µg/mL (≈ 1.5 µM)	> 256 µg/mL
COc1ccccc1N1C(=O)c2cc([N+](=O)[O-])cc3cc([N+](=O)[O-])cc(c23)C1=O	2.5 µg/mL (≈ 6.36 µM)	1.25 µg/mL (≈ 3.18 µM)	0.3 µg/mL (≈ 0.763 µM)	> 256 µg/mL	> 256 µg/mL	> 256 µg/mL	4 µg/mL (≈ 10.2 µM)	2.5 µg/mL (≈ 6.36 µM)	> 256 µg/mL	4 µg/mL (≈ 10.2 µM)	> 256 µg/mL
O=C(Nc1nnc(-c2ccc(F)cc2)o1)c1ccc(Cl)s1	1.2 µg/mL (≈ 3.71 µM)	1.2 µg/mL (≈ 3.71 µM)	1.2 µg/mL (≈ 3.71 µM)	> 256 µg/mL	> 256 µg/mL	> 256 µg/mL	0.5 µg/mL (≈ 1.54 µM)	1.2 µg/mL (≈ 3.71 µM)	> 256 µg/mL	0.5 µg/mL (≈ 1.54 µM)	> 256 µg/mL
O=C(Nc1ccc(-c2nc3ccccc3[nH]2)cc1)c1ccc([N+](=O)[O-])o1	8 µg/mL (≈ 23 µM)	0.125 µg/mL (≈ 0.359 µM)	4 µg/mL (≈ 11.5 µM)	128 µg/mL (≈ 367 µM)	256 µg/mL (≈ 735 µM)	32 µg/mL (≈ 91.9 µM)	0.06 µg/mL (≈ 0.172 µM)	0.25 µg/mL (≈ 0.718 µM)	32 µg/mL (≈ 91.9 µM)	0.5 µg/mL (≈ 1.44 µM)	12 µg/mL (≈ 34.5 µM)
O=C(Nc1nnc(-c2ccc(Cl)cc2)o1)c1cccc(Br)c1	2 µg/mL (≈ 5.28 µM)	0.5 µg/mL (≈ 1.32 µM)	2 µg/mL (≈ 5.28 µM)	> 256 µg/mL	> 256 µg/mL	> 256 µg/mL	0.5 µg/mL (≈ 1.32 µM)	0.5 µg/mL (≈ 1.32 µM)	> 256 µg/mL	0.5 µg/mL (≈ 1.32 µM)	> 256 µg/mL
O=C(Nc1cc(Cl)ccc1Cl)c1cc(Cl)cc(Cl)c1O	0.5 µg/mL (≈ 1.42 µM)	1 µg/mL (≈ 2.85 µM)	2 µg/mL (≈ 5.7 µM)	16 µg/mL (≈ 45.6 µM)	8 µg/mL (≈ 22.8 µM)	16 µg/mL (≈ 45.6 µM)	< 0.03 µg/mL	0.5 µg/mL (≈ 1.42 µM)	16 µg/mL (≈ 45.6 µM)	0.5 µg/mL (≈ 1.42 µM)	16 µg/mL (≈ 45.6 µM)
O=C(Nc1ccc(Cl)c(S(=O)(=O)Nc2cccc(Cl)c2)c1)c1ccc([N+](=O)[O-])o1	1.5 µg/mL (≈ 3.29 µM)	1.5 µg/mL (≈ 3.29 µM)	1.5 µg/mL (≈ 3.29 µM)	128 µg/mL (≈ 281 µM)	256 µg/mL (≈ 561 µM)	32 µg/mL (≈ 70.1 µM)	0.06 µg/mL (≈ 0.132 µM)	1.5 µg/mL (≈ 3.29 µM)	32 µg/mL (≈ 70.1 µM)	0.5 µg/mL (≈ 1.1 µM)	12 µg/mL (≈ 26.3 µM)
CCc1cc(O)nc(N2NC(C)=CC2NC(=O)c2ccccc2Cl)n1 (configuration not stated)	1.2 µg/mL (≈ 3.34 µM)	1.2 µg/mL (≈ 3.34 µM)	1.2 µg/mL (≈ 3.34 µM)	> 256 µg/mL	> 256 µg/mL	> 256 µg/mL	0.25 µg/mL (≈ 0.695 µM)	1.2 µg/mL (≈ 3.34 µM)	> 256 µg/mL	0.25 µg/mL (≈ 0.695 µM)	> 256 µg/mL
